Publication PMC3601557 (Chemistry & biology, 2012)
“Also recorded” adds a separate entry of the source.

How the values were obtained:
[1] = system: P. falciparum D10 parasites; assay: P. falciparum replication assay; format: cell-based
[2] = system: P. falciparum ring stage parasites (food vacuole); assay: Phenotypic characterization of treated ring stage parasites; format: cell-based; details: 24 hr, Giemsa smears
Outline: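 Synchronized ring-stage cultures (2% parasitemia) were treated with a range of test compound concentrations or DMSO for 24 hr. Morphology was then examined on Giemsa-stained thin blood smears, and the food vacuole defect was scored as enlargement of this acidic organelle.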

FP2, FP2′, and FP3 = assay: Competitive ABPP with Cy5-DCG-04 in parasite lysates; format: biochemical, P. falciparum; details: D10 lysates, 30 min preincubation, 1 µM Cy5-DCG-04 1 hr
FP1 [3] = biological target: T1, FP1 (Plasmodium falciparum, UniProt P25805); assay: Competitive ABPP with Cy5-DCG-04 in parasite lysates; format: biochemical, P. falciparum; details: D10 lysates, 30 min preincubation, 1 µM Cy5-DCG-04 1 hr
T1 sequence (P25805 333-569): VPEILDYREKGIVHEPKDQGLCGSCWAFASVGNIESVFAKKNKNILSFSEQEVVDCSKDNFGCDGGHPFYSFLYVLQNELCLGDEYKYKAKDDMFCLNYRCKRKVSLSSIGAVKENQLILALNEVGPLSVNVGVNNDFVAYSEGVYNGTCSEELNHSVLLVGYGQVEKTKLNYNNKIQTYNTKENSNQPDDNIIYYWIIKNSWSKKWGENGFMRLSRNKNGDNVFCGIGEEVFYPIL
Outline: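 Trophozoites were harvested 36 hr post-invasion, freed from RBCs with saponin, and extracted in PBS with 1% NP40. Soluble lysate was diluted 1:10 in acetate buffer (50 mM sodium acetate, 5 mM MgCl2, 5 mM DTT) and pretreated 30 min with test compound over a concentration range. Then 1 µM Cy5-DCG04 was added for 1 hr. Reactions were boiled in loading buffer, resolved by SDS-PAGE, and scanned for in-gel fluorescence.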

FP1 [4] = biological target: T1, FP1; assay: Falcipain inhibition in living parasites; format: cell-based, P. falciparum
DPAP1 = biological target: T2, DPAP1 (Plasmodium falciparum, UniProt Q8IIJ9); assay: Competitive ABPP with Cy5-DCG-04, DPAP1 labeling; format: cell-based, P. falciparum
T2 sequence (Q8IIJ9 370-599 limits assumed): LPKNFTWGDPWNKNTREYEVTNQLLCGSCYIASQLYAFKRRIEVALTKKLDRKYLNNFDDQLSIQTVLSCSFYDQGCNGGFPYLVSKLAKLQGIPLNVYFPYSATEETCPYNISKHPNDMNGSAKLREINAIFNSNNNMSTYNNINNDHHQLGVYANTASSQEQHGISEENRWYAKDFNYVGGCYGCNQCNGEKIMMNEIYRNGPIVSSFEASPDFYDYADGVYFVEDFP
T2 sequence (Q8IIJ9 600-700 limits assumed): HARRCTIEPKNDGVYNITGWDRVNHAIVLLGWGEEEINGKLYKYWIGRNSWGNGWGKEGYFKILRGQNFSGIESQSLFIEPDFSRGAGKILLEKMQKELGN
T2 sequence (Q8IIJ9 28-209 limits assumed): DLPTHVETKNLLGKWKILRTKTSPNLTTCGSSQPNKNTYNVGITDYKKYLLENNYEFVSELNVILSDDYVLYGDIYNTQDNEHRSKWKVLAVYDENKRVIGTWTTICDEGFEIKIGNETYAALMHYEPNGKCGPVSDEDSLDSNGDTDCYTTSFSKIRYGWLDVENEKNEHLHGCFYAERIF
Outline: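 A P. falciparum culture at 20% parasitemia and 2% hematocrit was exposed to graded test compound for 1 hr. Aliquots were lysed with 0.15% saponin in PBS. Parasite pellets were labelled for 1 hr with 1 µM Cy5-DCG04 in acetate buffer containing 1% NP40. After SDS-PAGE, DPAP1 band fluorescence was quantified and fitted to a sigmoidal dose-response curve to give IC50.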

DPAP3 = assay: Competitive ABPP with DPAP activity-based probe FY01; format: biochemical, P. falciparum; details: competitive ABPP with FY01, Figure S3
[5] = biological target: T3, recombinantly produced FP2 (Plasmodium falciparum, UniProt Q8I6U4); assay: Kinetics of substrate turnover inhibition; format: biochemical, P. falciparum
T3 sequence (Q8I6U4 244-484): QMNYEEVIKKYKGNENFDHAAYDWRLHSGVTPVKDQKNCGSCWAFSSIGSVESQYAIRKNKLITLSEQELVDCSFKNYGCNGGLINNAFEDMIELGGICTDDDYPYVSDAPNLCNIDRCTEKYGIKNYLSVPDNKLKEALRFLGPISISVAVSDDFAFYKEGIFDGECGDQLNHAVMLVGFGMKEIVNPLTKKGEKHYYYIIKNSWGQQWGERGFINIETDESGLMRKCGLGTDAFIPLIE
Outline: (§1)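 Fluorescence (ex 350 nm, em 460 nm) was followed for 2 hr at several inhibitor concentrations. Turnover relative to DMSO controls (v/v0) was fitted to an irreversible inhibition model; ki = kobs/[I].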

[6] = biological target: T4, recombinantly produced FP3 (Plasmodium falciparum, UniProt Q8IIL0); assay: Kinetics of substrate turnover inhibition; format: biochemical, P. falciparum
T4 sequence (Q8IIL0 243-492): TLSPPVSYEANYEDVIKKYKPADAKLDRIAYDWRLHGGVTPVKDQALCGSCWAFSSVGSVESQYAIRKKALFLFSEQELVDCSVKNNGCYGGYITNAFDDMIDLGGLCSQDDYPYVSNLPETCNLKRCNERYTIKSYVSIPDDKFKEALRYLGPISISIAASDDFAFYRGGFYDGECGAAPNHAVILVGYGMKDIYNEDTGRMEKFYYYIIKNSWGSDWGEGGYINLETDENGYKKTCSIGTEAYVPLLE
Outline: as §1

cathepsin L = cathepsin L (Mus musculus, UniProt P06797); format: cell-based; details: mouse macrophages, 0.5 µM
cathepsin L, sequence (P06797 114-334): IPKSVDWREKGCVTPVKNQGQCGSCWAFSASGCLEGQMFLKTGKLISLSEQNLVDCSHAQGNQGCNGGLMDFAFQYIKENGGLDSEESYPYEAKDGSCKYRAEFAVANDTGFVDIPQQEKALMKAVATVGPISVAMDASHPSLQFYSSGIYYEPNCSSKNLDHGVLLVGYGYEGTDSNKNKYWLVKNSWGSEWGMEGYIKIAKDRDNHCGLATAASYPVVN
Outline: (§2)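 Bone marrow-derived mouse macrophages were preincubated with 0.5 or 5 µM test compound. Residual protease activity was then read in protein extracts by labelling with either a broad papain-like cysteine protease activity-based probe (cathepsins) or a proteasome-specific activity-based probe (proteasome).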

[7] = system: cathepsins B, H, S, and Z; format: cell-based; details: mouse macrophages, 5 µM
Outline: as §2

proteasome = format: cell-based; details: mouse macrophages preincubated with 0.5 µM and 5 µM
Outline: as §2

[8] = system: proteins in the 28 kDa region (food vacuole falcipains); assay: Labeling of intact schizonts with rhodamine probes; format: cell-based, P. falciparum; details: pretreatment with 10 µM nonfluorescent compound, then 10 µM RhSym4 1 hr
Outline: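 Purified schizonts were pretreated with 10 µM nonfluorescent competitor or DMSO. They were then incubated 1 hr with 10 µM rhodamine-tagged probe in PBS. Samples were boiled in loading buffer, proteins resolved by SDS-PAGE, and labelled bands detected by flatbed fluorescence scanning.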

red blood cells (RBCs) = details: even at the highest tested concentrations (>25 µM); ref Conroy et al., 2010; cited from earlier work

## CC[C@H](C)[C@@H](C(=O)O[C@@H](CC(C)C)C(=O)N[C@@H](CC(C)C)C(=O)N[C@@H](C)/C=C/C(=O)N1C(=O)C=C(OC)[C@@H]1C)N(C)C [Sym4, symplostatin 4]
[1]; EC50 0.7 µM versus 0.1 µM
  fold higher concentration for parasite killing than for food vacuole defect: 7 fold
[1]; replication assay, 75 hr
  fold more potent than Sym4^mmp → Ala (EC50): 40 fold
[2]
  concentration causing swollen food vacuole phenotype: 0.1 µM
FP2, FP2′, and FP3
  concentration inhibiting Cy5-DCG-04 labeling of FP2, FP2′, and FP3: 1.5 nM
FP1 [3]
  concentration inhibiting Cy5-DCG-04 labeling of FP1: > 1.6 µM
FP1 [4]
  IC50: 140 ± 23 nM
DPAP1; competitive ABPP with Cy5-DCG04, Figure 4
  inhibition of DPAP1: neither DPAP1 (Figure 4) nor DPAP3 (Figure S3) is inhibited
DPAP1; living parasites, 1 hr, at 1 µM
  inhibition of DPAP1: did not inhibit
DPAP3
  inhibition of DPAP3: neither DPAP1 (Figure 4) nor DPAP3 (Figure S3) is inhibited
[5]
  mode of inhibition: irreversible inhibitor
[6]
  mode of inhibition: irreversible inhibitor
Cathepsin L
  inhibition of cathepsin L: inhibit; also recorded: inhibits a large portion
[7]
  inhibition of cathepsins B, H, S, and Z: also inhibited; also recorded: required ten times higher concentrations (i.e., 5 µM) to reach the same inhibition level
proteasome
  inhibition of the proteasome: did not inhibit; also recorded: does not inhibit
[8]
  competition of RhSym4 labeling: sensitive to preincubation
Red blood cells (RBCs)
  lysis of red blood cells: no lysis
